# Only some compounds are listed: those with a hit (about 2.9% of all), similar ones and a draw of the others.
# Apaf1 inhib: inhibitors of human Apaf-1 apoptosome | O14727 | reconstituted apoptosome caspase-3 activity, DEVD-Rh110 fluorescence | inhibition, % at 20 µM | actives 0.71% (n = 330,000); active = inhibition of at least 40% at 20 µM;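 also: plate controls were DMSO wells for no effect and DEVD-CHO caspase inhibitor wells for full effect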
#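 detection = Rh110 fluorescence intensity | test system = biochemical Apaf-1 apoptosome reconstitution | also added = cytochrome c and DEVD-Rh110 substrate | schedule = 30 min plus 50 min, RT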
# MEKK3 PB1 HTS: modulators (inhibitors or enhancers) of MEK5 binding to human MEKK3 PB1 domain; Q99759; bead-based flow cytometry, Alexa488-MEK5 binding to MEKK3; actives lie on both sides; 0 = blocked by unlabeled MEK5, 100 = vehicle; binding response (% of control), % at 10 µM; actives 1.4% (n = 290,000); AID 1529;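 active = binding response more than 3 SD above or below the average of its plate-row segment, actives on both sides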;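 also: Alexa488 bead fluorescence after subtracting the streptavidin-only scavenger bead signal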
# UBC13 inh: blocks human UBC13 polyubiquitin chain formation | P61088 | TR-FRET | inhibition, % at 20 µM | actives 0.47% (n = 330,000); in the data active = inhibition above about 45%, passing the limit was not always enough
# Target sequence (P61088 whole entry, looked up): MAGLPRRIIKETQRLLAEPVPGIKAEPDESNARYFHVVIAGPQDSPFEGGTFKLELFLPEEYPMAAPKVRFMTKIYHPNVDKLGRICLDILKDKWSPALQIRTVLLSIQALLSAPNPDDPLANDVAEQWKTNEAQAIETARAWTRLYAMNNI
# MEKK2wt PB1 HTS: raises or lowers MEK5 binding to wildtype human MEKK2 PB1 domain; Q9Y2U5; bead flow cytometry, Alexa488-MEK5 binding to MEKK2 WT; actives lie on both sides; binding response (% of control), % at 10 µM; actives 1.1% (n = 290,000); AID 1531; in the data active = binding response below about 67% or above about 130%
# MEKK2mut PB1 HTS: signal of MEK5 binding to mutant human MEKK2 PB1 domain; bead flow cytometry, Alexa488-MEK5 binding to MEKK2 mutant; actives 0.35% (n = 290,000); percent response, % at 10 µM; in the data active = percent response above about 24%, passing the limit was not always enough
# MEKK2wt confirm: raises or lowers MEK5 binding to wildtype human MEKK2, retest | binding response (% of control), % at 10 µM | actives 2.4% (n = 5,900) | bead flow cytometry, Alexa488-MEK5 binding to MEKK2 WT; actives lie on both sides | AID 1892 | shares compounds with MEKK3 PB1 HTS; in the data active = binding response below about 16% or above about 210%; inactive = in between
# MEKK2mut confirm: signal of MEK5 binding to mutant human MEKK2, retest. bead flow cytometry, Alexa488-MEK5 binding to MEKK2 mutant. percent response, % at 10 µM. shares compounds with MEKK3 PB1 HTS. actives 2% (n = 5,900). AID 1893; in the data active = percent response mostly above about 71%, no sharp cut-off; inactive = mostly below about 38%;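 also: higher means compound restores mutant binding toward wildtype level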
# MEKK3 confirm: MEKK3-MEK5 PB1 inhibition, single concentration confirmation. shares compounds with MEKK3 PB1 HTS. bead flow cytometry, Alexa488-MEK5 binding to MEKK3; hits give low values. binding response (% of control), % at 10 µM. actives 1.8% (n = 5,900). AID 1894;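 active = binding response below 72% of control, or above a set upper limit, though filed actives all read lower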;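 also: 100% = DMSO only wells and 0% = binding blocked by excess unlabeled MEK5; lower values mean stronger disruption of MEK5 binding to MEKK3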
# * marks the source's active call; other numbers are inactive results; / = no result given; [ ] = remark or other dose.
SMILES,Apaf1 inhib,MEKK3 PB1 HTS,UBC13 inh,MEKK2wt PB1 HTS,MEKK2mut PB1 HTS,MEKK2wt confirm,MEKK2mut confirm,MEKK3 confirm
O=C(CCNC(=O)c1ccccc1Cl)NCCCSc1ccccc1,-4.8,/,0.1,/,/,/,/,/
O=C(C[n+]1cccc(Br)c1)c1ccc(-c2ccccc2)cc1,11.6,105.0,11.6,120.0,12.0,/,/,/
CCN(CC)CCNc1nc2cc(OC)c(OC)cc2c2nc(-c3ccccc3)nn12,18.3,108.0,45.0,143.0*,10.0,111.0,3.0,95.0
Cc1ccc(NC(=O)CCn2c(=O)[nH]c3ccsc3c2=O)cc1,-7.9,121.0,9.4,105.0,-1.0,/,/,/
CCCC(C)NC(=O)Cc1ccc(Br)cc1 (stereo not given),9.2,140.0*,-0.4,108.0,0.0,102.0,2.0,99.0
O=C(COC(=O)c1ccc[nH]c1=O)NC1CCCCC1,-6.3,91.0,-7.2,88.0,-15.0,/,/,/
COCC1CCN(Cc2cn(-c3ccccc3F)nc2-c2cc(C)sc2C)CC1,-9.4,94.0,9.8,95.0,-14.0,/,/,/
O=c1[nH]c(/C=C/c2ccccc2[N+](=O)[O-])nc2ccccc12,4.6,132.0*,-20.1,110.0,0.0,89.0,-5.0,89.0
CC(C)(C)NCC(O)c1ccc(O)c(CO)c1 (stereo not given),/,104.0,/,111.0,4.0,/,/,/
Cc1cc(C)cc(NC(=O)C2(c3cccs3)CCOCC2)c1,-7.5,136.0*,7.5,114.0,1.0,95.0,-7.0,96.0
COC(=O)CN1C(=O)N/C(=C/c2ccc(C)o2)C1=O,-9.2,105.0,-12.7,108.0,6.0,/,/,/
COCCNC(=O)C(=O)NCC1OCCN1S(=O)(=O)c1ccc2c(c1)OCCO2 (stereo not given),-21.2,129.0*,17.7,124.0,23.0,104.0,4.0,105.0
C/C(=N\NC(=O)c1ccc(-c2ccccc2)cc1)C1C(=O)c2ccccc2C1=O,11.0,47.0*[inhibitor],-45.5,47.0*[inhibitor],-16.0,97.0,0.0,103.0
CCOC(=O)c1c(NC(C)=O)sc2c(O)c(Br)cc(Br)c12,/,132.0*,/,105.0,0.0,73.0,-15.0,76.0
Cc1nnc(SCC(=O)NNC(=O)c2ccc(Br)cc2)n1C,9.1,123.0,3.1,717.0*,557.0*,103.0,0.0,100.0
O=C(NCC1CCCN1S(=O)(=O)c1cccs1)c1c(F)cccc1F (stereo not given),7.4,/,0.2,/,/,/,/,/
C[C@H](CO)N1C[C@H](C)[C@@H](CN(C)C(=O)Nc2ccc3c(c2)OCO3)Oc2ccc(NS(=O)(=O)c3ccc(F)cc3)cc2C1=O,-14.2,/,-3.9,/,/,/,/,/
CCCCOC(=O)c1ccc(NC(=O)c2ccccc2OC)cc1,11.7,136.0*,4.4,118.0,2.0,103.0,2.0,106.0
COc1ccc(N2CCN(CCCNC(=O)c3cc4sccc4n3C)CC2)cc1,-4.3,108.0,-85.0,148.0*,18.0,126.0,22.0,108.0
CCC(C)(C)NC(=O)CN(C(=O)CCC(=O)Nc1nccs1)c1cccc(C)c1,8.0,105.0,2.4,109.0,26.0*,104.0,0.0,102.0
Cn1c(SCC#N)nc2ccccc2c1=O,-3.4,128.0*,4.7,116.0,29.0,96.0,-12.0,99.0
Cc1cccc(OCC(=O)N/N=C/c2ccccc2C(=O)O)c1,-17.0,132.0*,-1.0,114.0,1.0,104.0,-1.0,103.0
N#Cc1nc(COc2ccccc2F)oc1NCCCn1ccnc1,4.0,1.0*[inhibitor],1.9,2.0*[inhibitor],-26.0,97.0,2.0,93.0
COc1ccc(C(=O)C2CCCN(Cc3cccc4c3OCO4)C2)cc1OC (stereo not given),-1.8,99.0,-8.7,98.0,-2.0,/,/,/
Cc1ccccc1Nc1nc(NCc2ccco2)c2ccccc2n1,8.1,104.0,25.9,149.0*,35.0,169.0,55.0,104.0
SMILES,Apaf1 inhib,MEKK3 PB1 HTS,UBC13 inh,MEKK2wt PB1 HTS,MEKK2mut PB1 HTS,MEKK2wt confirm,MEKK2mut confirm,MEKK3 confirm
Cn1c(SCc2nc3ccccc3n2CCO)nc2ccccc21,1.9,125.0*,11.2,125.0,7.0,105.0,1.0,104.0
CCOc1ccc(C(=O)Nc2ccccc2CC)cc1[N+](=O)[O-],6.7,50.0*[inhibitor],2.0,87.0,-2.0,94.0,-26.0,89.0
CCC1(CC)C(=O)C2=C3C1[C@H](C(=O)OC)CC(C(=O)OC)C[C@H]3n1c(=O)n(-c3ccccc3)c(=O)n1[C@H]2C (stereo not given in full),23.2,80.0*[inhibitor],-5.3,86.0,-4.0,96.0,1.0,97.0
CN1CCc2c(sc3c2c(=O)n(-c2ccc(Cl)cc2)c2nncn32)C1,7.6,122.0*,2.7,114.0,4.0,95.0,-4.0,98.0
COC(=O)C1=C[C@@H](C(=O)OC)[C@@H]2C3=C(C(=O)[C@]2(CC(C)C)NC(=O)c2ccccc2)[C@H](C)n2c(=O)n(-c4ccccc4)c(=O)n2[C@@H]3C1,-7.1,109.0,-0.6,105.0,5.0,/,/,/
O=C1NC(c2ccc(Cl)cc2)=COc2ccccc21,-13.9,143.0*,10.1,126.0,6.0,101.0,2.0,101.0
Cc1cc(C(=O)COC(=O)CNS(=O)(=O)c2ccc3ccccc3c2)c(C)n1-c1ccccc1,14.4,164.0*,4.0,102.0,0.0,99.0,1.0,107.0
N=c1n(CC(=O)c2ccc([N+](=O)[O-])cc2)c2ccccc2n1Cc1ccccc1,-11.1,110.0,6.2,127.0,30.0,/,/,/
CC(=O)Nc1nnc(SCC(=O)N2CCCc3ccccc32)s1,-5.3,88.0,0.6,96.0,-3.0,/,/,/
Oc1ccccc1Nc1nc(NCc2ccco2)c2ccccc2n1,-9.8,103.0,21.1,117.0,15.0,/,/,/
CCN(C(=O)COC(=O)c1cccs1)c1c(N)n(Cc2ccccc2)c(=O)[nH]c1=O,7.0,/,-6.0,/,/,/,/,/
O=c1[nH]c(=S)[nH]c2c1C(c1ccc(Br)cc1)c1c([nH]c(=S)[nH]c1=O)O2,/,109.0,/,100.0,7.0,/,/,/
NC(=O)C1CCCN(CC(=O)Nc2cc(S(=O)(=O)N3CCOCC3)ccc2N2CCCC2)C1 (stereo not given),-8.9,/,-4.3,/,/,/,/,/
CC(C)c1cccc(OCCN2CCCC2)c1,-10.9,103.0,1.8,103.0,8.0,/,/,/
CCOc1ccc(S(=O)(=O)N2CCCC(C(=O)N3CCCC3)C2)cc1 (stereo not given),-11.6,101.0,4.6,109.0,9.0,/,/,/
